# Assay results reported in PMC6716794 (Biochemistry, 2019).
# “Also recorded” adds a separate entry of the source.
# Assays:
# [1] = test system: thrombin ABE I; settings: ligand bound to ABE II; cited from earlier work
# [2] = biological target: T1, ProT (prothrombin), pro-ABE I (Homo sapiens, UniProt P00734); assay: 1D proton line broadening with ProT; format: binding; settings: NMR buffer pH 6.5, 25 °C
# How it was run: (§1)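 Human plasma proteins: prothrombin, and thrombin blocked with PPACK (4:1 PPACK:thrombin, 37 °C, 30 min). Both were exchanged by ultrafiltration into NMR buffer (25 mM H3PO4, 150 mM NaCl, 0.2 mM EDTA, pH 6.5), and concentrations were set by E1%280 (13.8 prothrombin, 18.3 thrombin). Peptide at about 10-fold excess. Peptide 1H spectra were compared with and without enzyme.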
# [3] = biological target: T1, ProT (prothrombin), pro-ABE I; assay: 1D and 2D 1H,15N-HSQC NMR titration with ProT; format: binding; settings: [15N]-labeled at F55, K51, E53, D58 and E60; pH 6.5, 25 °C
# How it was run: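 Human plasma prothrombin buffer-exchanged into NMR buffer (25 mM H3PO4, 150 mM NaCl, 0.2 mM EDTA, pH 6.5). 15N-labeled PAR1 peptide held constant at 50 μM while protein was serially diluted from 115 or 150 μM. 1D/2D 1H,15N-HSQC shifts were fitted to a quadratic binding equation for KD, with Monte-Carlo errors assuming 10% dilution error. Titrations were run at least in duplicate.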
# [4] = test system: PPACK-thrombin, ABE I; assay: 1D proton line broadening with PPACK-thrombin; format: binding, human; settings: NMR buffer pH 6.5, 25 °C
# How it was run: as §1
substance,measurement,setting,value
"GpIbα: platelet receptor glycoprotein GpIbα, binds thrombin ABE II",Effect on affinity of thrombomodulin TM456 for thrombin ABE I,[1],the affinity of thrombomodulin TM456 for ABE I decreases
"PAR1G (49–62, P54G): weak binding PAR1 variant, residues 49–62 with P54G (NDKYEGFWEDEEKN; UniProt P25116 49-62, looked up, fragment P54G)",1D proton line broadening with ProT (PAR1G),[2]; 830 μM PAR1G with 83 μM ProT,1D proton line broadening could still be observed
same,Binding with pro-ABE I on ProT,[3],very weak binding with pro-ABE I on ProT
same,1D proton line broadening with mature thrombin (PAR1G),[4]; 870 μM PAR1G with 87 μM PPACK-thrombin,increased further with the mature thrombin; also recorded: the interactions increased upon formation of mature thrombin
"PAR1P (49–62, P54): native PAR1 sequence peptide, residues 49–62, P54 (NDKYEPFWEDEEKN; UniProt P25116 49-62, looked up, fragment)",1D proton line broadening with ProT (PAR1P),"[2]; 780 μM PAR1P with 59 μM ProT, residues D50, K51, E53, F55, D58, E60",Substantial amide proton peak broadening; also recorded: moderate interactions with ProT
same,1D proton line broadening with PPACK-thrombin (PAR1P),[4]; 900 μM PAR1P with 97 μM PPACK-thrombin,increase in line broadening; also recorded: the interactions increased upon formation of mature thrombin
